In ChEMBL document CHEMBL3045478, “Insect antifeedant flavonoids from Gnaphalium affine D. Don” (2000):
The source made the active and inactive calls. The calls are words filed in the database; no cut-off is given here.

Test system: Spodoptera litura
Experiment: Antifeedant activity against Spodoptera litura in compound treated cork borer from fresh sweet potato leaves by Choice Leaf-Disk Bioassay
Assay type: functional
Method in brief: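 Partly eaten disks were photocopied and scanned to digital files, and each treated disk was measured against an intact disk. Antifeedant index (AFI) = % treated consumed/(% treated + % control consumed) × 100. The effective dose was taken as the midpoint between complete inhibition and no effect.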

Structure (SMILES) | ED50 | pED50
COc1cc2oc(-c3ccccc3)c(OC)c(=O)c2c(O)c1O | 0.25 ×10⁻⁷ mol/cm2 | 7.6
COc1c(OC)c(O)c2c(=O)c(OC)c(-c3ccccc3)oc2c1OC | 0.2 ×10⁻⁷ mol/cm2 | 7.7
COc1cc(O)c2c(=O)c(OC)c(-c3ccc(OC)c(OC)c3)oc2c1 | inactive | 
O=c1c(O)c(-c2ccc(O)c(O)c2)oc2cc(O)cc(O)c12 | inactive | 
COc1ccc(-c2oc3c(OC)c(OC)c(OC)c(O)c3c(=O)c2OC)cc1 [5-HYDROXYAURANETIN] | 1.1 ×10⁻⁷ mol/cm2 | 6.96
COc1ccc(/C=C/C(=O)c2c(O)cc(OC)cc2OC)cc1 [FLAVOKAWAIN A] | 90 ×10⁻⁷ mol/cm2 | 5.05
COc1ccc(-c2cc(=O)c3c(O)c(OC)c(OC)c(OC)c3o2)cc1 [GARDENIN B] | 1.8 ×10⁻⁷ mol/cm2 | 6.74
COc1cc(O)cc(O)c1C(=O)/C=C/c1ccc(O)cc1 [HELICHRYSETIN] | 3.8 ×10⁻⁷ mol/cm2 | 6.42
C=C(C)[C@H]1Cc2c(ccc3c2O[C@@H]2COc4cc(OC)c(OC)cc4[C@@H]2C3=O)O1 [ROTENONE] | 1.5 ×10⁻⁷ mol/cm2 | 6.82
COc1ccc(-c2cc(=O)c3c(OC)c(OC)c(OC)c(OC)c3o2)cc1 [TANGERETIN] | 2.8 ×10⁻⁷ mol/cm2 | 6.55
